The values below come from ChEMBL document CHEMBL6177924, “Synthesis and antifungal evaluation of new azole derivatives containing 1,2,3-triazole” (RSC Med Chem, 2025).

Converted amounts (≈) assume the structure as drawn. The source made the active and inactive calls. The calls are words filed in the database; no cut-off is given here.

In experiment [1] the test system is Candida albicans. Kind of experiment: Antibiofilm activity in Candida albicans SC5314 assessed as appearance of short mycelia at 0.27 microg/ml measured after 24 hrs by inverted microscopic analysis. It counts as functional, organism-based. As to conditions: dose 0.27 µg/ml. Put shortly: (§1)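 Log-phase C. albicans in RPMI1640+10% FBS at 1×10^5 CFU/mL allowed to adhere in 24-well plates for 90 min at 30 °C; unattached medium removed. 1 mL medium with drug (0.27, 0.53, 1.06 µg/mL) or without drug added; 24 h at 30 °C. Biofilm stained with crystal violet 30 min, washed 3× with PBS, viewed by inverted microscope.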

Experiment [2] relates to Candida albicans. In words: Induction of morphological changes in Candida albicans assessed as incomplete cell wall structure at 0.53 to 1.06 microg/ml incubated for 16 to 24 hrs by transmission electron microscopic analysis. The conditions noted are these: dose 0.53-1.06 µg/ml, time 16-24 hrs. It counts as functional, organism-based. Put shortly: (§2)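 C. albicans at 5×10^5 CFU/mL in SDB shaken with drug (0.27, 0.53, 1.06 µg/mL), fluconazole or no drug at 30 °C, 150 r/min, for 16-24 h. Pellets washed with PBS and fixed in cold 3% paraformaldehyde/2.5% glutaraldehyde at 4 °C, then 1% OsO4. Dehydrated in acetone and embedded in Epon-812. 60-90 nm sections stained with uranyl acetate and lead citrate, imaged by TEM.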

Another experiment deals with Cell membrane. Kind of experiment: Induction of cell membrane permeability in Candida albicans assessed as increase in red fluorescence incubated for 16 to 24 hrs by PI staining based fluorescence microscopic analysis. Type of experiment: subcellular. As to conditions: time 16-24 hrs. Summed up:
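C. albicans at 1×10^5 CFU/mL in SDB grown with drug (0.27, 0.53, 1.06 µg/mL), fluconazole or no drug at 30 °C, 150 r/min, for 16-24 h. Cells washed and resuspended in PBS at 2×10^6 CFU/mL. Stained with propidium iodide (final 5 µg/mL) 30 min at room temperature in the dark, then washed. Imaged by fluorescence microscopy and fluorescence intensity measured.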

For experiment [3], the system named is Candida albicans. In words: Antifungal activity against drug sensitive Candida albicans SC5314 assessed as inhibition of fungal growth incubated for 24 hrs by CLSI protocol based microdilution method. It counts as functional. Summed up: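 Broth microdilution of log-phase C. albicans at 1×10^5 CFU/mL in Sabouraud liquid medium (SDB). Compounds serially diluted 5-fold to final 200-0.064 µg/mL, DMSO below 0.1%. Triplicate wells, 200 µL final volume, with growth, blank and fluconazole controls. Incubated 24 h at 30 °C, OD read at 630 nm; experiment repeated three times.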

The test system of experiment [4] is Candida albicans. Kind of experiment: Antifungal activity against Candida albicans assessed as increase in pseudomycelial fungal cells with reduction in mycelial formation at 0.27 to 1.06 microg/ml measured after 8 hrs by inverted microscopic analysis. Type of experiment: functional, organism-based. As to conditions: dose 0.27-1.06 µg/ml. Summed up:
(§3)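 Hyphae were induced in SD+10% FBS or in Spider medium. Log-phase cells at 1×10^5 CFU/mL final, 1 mL per well in 24-well plates, 3 wells per group. Drug at 0.27, 0.53 or 1.06 µg/mL, fluconazole, or no-drug control. Incubated at 30 °C; hyphal formation observed and photographed by inverted microscope at 4 h and 8 h.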

The subject of experiment [5] is Candida albicans. In words: Antifungal activity against drug resistant Candida albicans SC5314-FR assessed as inhibition of fungal growth incubated for 24 hrs by CLSI protocol based microdilution method. It counts as functional. Summed up: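 Fluconazole-resistant strain derived from SC5314 by fluconazole exposure. Log-phase cells at 1×10^5 CFU/mL in SDB. Drug fivefold serial dilutions, 200–0.064 µg/mL final, DMSO <0.1%, triplicate wells, 200 µL. Incubated 30 °C for 24 h and read at OD630. Growth, blank and fluconazole controls included. Run three times.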

Experiment [6] deals with Candida albicans. Kind of experiment: Antibiofilm activity in Candida albicans SC5314 assessed as appearance of pseudomycelial form of fungal cells at 0.27 microg/ml measured after 24 hrs by inverted microscopic analysis. The conditions noted are these: dose 0.27 µg/ml. It counts as functional, organism-based. Put shortly:
as §1

The test system of experiment [7] is Candida albicans. Kind of experiment: Induction of morphological changes in Candida albicans assessed as absence of intracellular substance at 0.53 microg/ml incubated for 16 to 24 hrs by transmission electron microscopic analysis. It counts as functional, organism-based. As to conditions: dose 0.53 µg/ml, time 16-24 hrs. Summed up:
as §2

In experiment [8] the test system is Candida albicans. Kind of experiment: Antifungal activity against Candida albicans assessed as inhibition of mycelia formation at 0.27 to 1.06 microg/ml measured after 4 to 8 hrs by inverted microscopic analysis. It counts as functional, organism-based. As to conditions: dose 0.27-1.06 µg/ml, time 4-8 hrs. Put shortly: as §3

Take `O=C(Cn1cc(COC(Cn2ccnc2)c2ccc(Cl)cc2Cl)nn1)c1ccc2ccccc2c1` (centres undefined): the result in the experiment on Candida albicans [1], in the experiment with Candida albicans [2], with Candida albicans [4], in the experiment with Candida albicans [6], in the experiment with Candida albicans [7] and in the experiment on Candida albicans [8] was Active. Moreover, in the experiment with Cell membrane, the Activity entry is “Dose-dependent-effect”. The MIC50 in the experiment with Candida albicans [3] is 0.53 µg/mL (≈ 1.05 µM); with Candida albicans [5] it was 10.9 µg/mL (≈ 21.6 µM).
